Results from ChEMBL document CHEMBL1255572, “Novel pyrimidines as acid pump antagonists (APAs)” (Bioorg Med Chem Lett, 2010).
Structures can show the parent of a compound that is named as a salt.

Assay: Inhibition of H+/K+/ATPase
Procedure, shortened: (§1)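 Ion-leaky membrane vesicles enriched in H+/K+-ATPase prepared from pig stomach. Lyophilized vesicles in 5 mM Pipes/Tris pH 6.1 preincubated 5 min with compound at various concentrations. K+-containing or K+-free buffer then added, ATP substrate added, and incubated 30 min at 37 °C. Colorimetric reagent stopped the reaction and Pi was read at 620 nm. K+-stimulated activity is the difference between with and without K+. IC50 by Litchfield–Wilcoxon.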

Row | SMILES | IC50 [nM]
1 | Cc1nc(Cc2ccc(F)cc2)nc(N2CCc3c(Cl)cccc3C2C)c1C (centres undefined) | 1990
2 | Cc1ccc2c(c1)CCN(c1nc(C(O)c3ccc(F)cc3)nc(C)c1C)C2C (centres undefined) | 1510
3 | Cc1nc(Cc2ccc(F)cc2)nc(N2CCc3ccc(Cl)cc3C2C)c1C (centres undefined) | 1630
4 | Cc1ccc2c(c1)CCN(c1nc(C3(c4ccc(F)cc4)CC3)nc(C)c1C)C2C (centres undefined) | 1290
5 | Cc1ccc2c(c1)CCN(c1nc(C(=O)c3ccc(F)cc3)nc(C)c1C)C2C (centres undefined) | 1910
6 | Cc1ccc2c(c1)CCN(c1nc(C(C)(C)c3ccc(F)cc3)nc(C)c1C)C2C (centres undefined) | 1760

Continued, values first:

Row | IC50 [nM] | SMILES
7 | 1240 | Cc1nc(Cc2ccc(F)cc2)nc(N2CCc3ccc(F)cc3C2C)c1C (centres undefined)
8 | 1130 | Cc1ccc2c(c1)CCN(c1nc(C(F)c3ccc(F)cc3)nc(C)c1C)C2C (centres undefined)
9 | 1120 | COc1ccc2c(c1)C(C)N(c1nc(C(=O)c3ccc(F)cc3)nc(C)c1C)CC2 (centres undefined)
10 | 940 | Cc1nc(Cc2ccc(F)cc2)nc(N2CCc3cc(Cl)ccc3C2C)c1C (centres undefined)
11 | 700 | Cc1cccc2c1C(C)N(c1nc(Cc3ccc(F)cc3)nc(C)c1C)CC2 (centres undefined)
12 | 610 | Cc1nc(Cc2ccc(F)cc2)nc(N2CC(C)c3ccccc3C2C)c1C (centres undefined)
13 | 350 | Cc1nc(Nc2ccc(F)cc2)nc(N2CCc3ccccc3C2C)c1C (centres undefined) [REVAPRAZAN HYDROCHLORIDE]
14 | 300 | Cc1ccc2c(c1)C(C)N(c1nc(Cc3ccc(F)cc3)nc(C)c1C)CC2 (centres undefined)
15 | 230 | Cc1ccc2c(c1)CCN(c1nc(Cc3ccc(F)cc3)nc(C)c1C)C2C (centres undefined)
16 | 170 | COc1ccc2c(c1)CCN(c1nc(Cc3ccc(F)cc3)nc(C)c1C)C2C (centres undefined)
17 | 52 | COc1ccc2c(c1)C(C)N(c1nc(Cc3ccc(F)cc3)nc(C)c1C)CC2 (centres undefined)

Assay: Inhibition of H+/K+/ATPase at 4 uM
Procedure, shortened: as §1

Row | inhibition [%] | SMILES
18 | 34.2 | COc1ccc2c(c1)C(C)N(c1nc(C(C)(C)c3ccc(F)cc3)nc(C)c1C)CC2 (centres undefined)
19 | 1.4 | COc1ccc2c(c1)C(C)N(c1nc(C3(c4ccc(F)cc4)CC3)nc(C)c1C)CC2 (centres undefined)
